Results as given in ChEMBL document CHEMBL1955789, “3,4-Diarylpiperidines as potent renin inhibitors” (Bioorg Med Chem Lett, 2012).
pIC50: −log10 of the molar value.

Assays:
Renin [1] = target: T1, Renin (Homo sapiens, UniProt P00797); assay: Inhibition of human recombinant renin using DNP-Lys-His-Pro-Phe-His-Leu-Val-Ile-His-D,L-Amp as substrate after 3 hrs by fluorimetry
T1 sequence (P00797 whole entry): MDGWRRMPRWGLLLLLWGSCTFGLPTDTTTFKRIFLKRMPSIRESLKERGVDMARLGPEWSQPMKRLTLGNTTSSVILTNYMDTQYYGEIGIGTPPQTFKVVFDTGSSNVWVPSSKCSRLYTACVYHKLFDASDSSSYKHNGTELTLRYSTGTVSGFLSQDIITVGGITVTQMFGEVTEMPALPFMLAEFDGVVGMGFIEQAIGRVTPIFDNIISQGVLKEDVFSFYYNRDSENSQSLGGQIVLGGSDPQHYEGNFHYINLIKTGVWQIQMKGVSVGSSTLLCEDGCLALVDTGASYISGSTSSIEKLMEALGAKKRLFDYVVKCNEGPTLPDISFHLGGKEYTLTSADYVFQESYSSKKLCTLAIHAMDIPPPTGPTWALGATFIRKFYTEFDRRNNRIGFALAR
Method in brief: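 Human recombinant renin at 100 pM incubated with or without inhibitor and 6 µM Q-FRET substrate in 50 mM MOPS, 100 mM NaCl, pH 7.4, 0.002% Tween, 37 °C for 3 h. Fluorescence read at 0 and 3 h (ex 328 nm, em 388 nm). Values are means of at least two experiments.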

Renin [2] = target: T1, Renin; assay: Inhibition of human recombinant renin using QXL520-Lys-His-Pro-Phe-His-Leu-Val-Ile-His-Lys-(5-FAM) as substrate preincubated for 10 mins prior to substrate addition measure after 1 hr by fluorimetry in the presence of human plasma
Method in brief: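 Frozen human EDTA-plasma thawed and centrifuged at 2900 g for 15 min. Recombinant human renin was added to the supernatant at 1 nM nominal, and inhibitor preincubation was 10 min at 37 °C. Q-FRET substrate was added in Tris/EDTA pH 7.2, then incubated 1 h at 37 °C. Fluorescence read at 0 and 1 h (ex 490 nm, em 520 nm). Means of at least two experiments.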

CYP3A4 [3] = target: T2, CYP3A4 (Homo sapiens, UniProt P08684); assay: Reversible inhibition of CYP3A4 using testosterone as substrate assessed as remaining activity at 10 uM; assay type: ADME; details: probe testosterone; read-out: Activity
CYP3A4 [4] = target: T2, CYP3A4; assay: Time dependent inhibition of CYP3A4 using testosterone as substrate at 10 uM for 30 mins; assay type: ADME; details: probe testosterone
Method in brief: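 CYP3A4 conversion of testosterone (250 µM) to 6β-hydroxytestosterone compared before and after a 30 min preincubation with compound in DMSO. Result expressed as percentage activity loss; 0% change means no measurable time-dependent inhibition.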

[5] = target: Voltage-gated inwardly rectifying potassium channel KCNH2 (Homo sapiens, UniProt Q12809); assay: Inhibition of human ERG
[6] = Cmax in Beagle dog at 3 mg/kg, po and 1 mg/kg, iv; assay type: ADME, organism-based, Canis lupus familiaris; details: in vivo
[7] = Clearance in Beagle dog at 3 mg/kg, po and 1 mg/kg, iv; assay type: ADME, organism-based, Canis lupus familiaris; details: in vivo
[8] = Cmax in Sprague-Dawley rat at 30 mg/kg, po and 5 mg/kg, iv; assay type: ADME, organism-based; details: in vivo
[9] = Volume of distribution at steady state in Beagle dog at 3 mg/kg, po and 1 mg/kg, iv; assay type: ADME, organism-based, Canis lupus familiaris; details: in vivo, read-out: Vdss
[10] = Half life in Beagle dog at 3 mg/kg, po and 1 mg/kg, iv; assay type: ADME, organism-based, Canis lupus familiaris; details: in vivo
[11] = Half life in Sprague-Dawley rat at 30 mg/kg, po and 5 mg/kg, iv; assay type: ADME, organism-based; details: in vivo
[12] = Clearance in Sprague-Dawley rat at 30 mg/kg, po and 5 mg/kg, iv; assay type: ADME, organism-based; details: in vivo
Rattus norvegicus [13] = assay: Antihypertensive activity in rat dTGR model expressing human renin and angiotensinogen assessed as time of blood pressure lowering effect at 10 mg/kg, po; assay type: functional
Rattus norvegicus [14] = assay: Antihypertensive activity in rat dTGR model expressing human renin and angiotensinogen assessed as decrease in blood pressure at 10 mg/kg, po; assay type: functional
[15] = Oral bioavailability in Beagle dog at 3 mg/kg; assay type: ADME, organism-based, Canis lupus familiaris; details: in vivo
[16] = Oral bioavailability in Sprague-Dawley rat at 30 mg/kg; assay type: ADME, organism-based; details: in vivo
[17] = Volume of distribution at steady state in Sprague-Dawley rat at 30 mg/kg, po and 5 mg/kg, iv; assay type: ADME, organism-based; details: in vivo, read-out: Vdss

Sequence of Voltage-gated inwardly rectifying potassium channel KCNH2 (Q12809 whole entry): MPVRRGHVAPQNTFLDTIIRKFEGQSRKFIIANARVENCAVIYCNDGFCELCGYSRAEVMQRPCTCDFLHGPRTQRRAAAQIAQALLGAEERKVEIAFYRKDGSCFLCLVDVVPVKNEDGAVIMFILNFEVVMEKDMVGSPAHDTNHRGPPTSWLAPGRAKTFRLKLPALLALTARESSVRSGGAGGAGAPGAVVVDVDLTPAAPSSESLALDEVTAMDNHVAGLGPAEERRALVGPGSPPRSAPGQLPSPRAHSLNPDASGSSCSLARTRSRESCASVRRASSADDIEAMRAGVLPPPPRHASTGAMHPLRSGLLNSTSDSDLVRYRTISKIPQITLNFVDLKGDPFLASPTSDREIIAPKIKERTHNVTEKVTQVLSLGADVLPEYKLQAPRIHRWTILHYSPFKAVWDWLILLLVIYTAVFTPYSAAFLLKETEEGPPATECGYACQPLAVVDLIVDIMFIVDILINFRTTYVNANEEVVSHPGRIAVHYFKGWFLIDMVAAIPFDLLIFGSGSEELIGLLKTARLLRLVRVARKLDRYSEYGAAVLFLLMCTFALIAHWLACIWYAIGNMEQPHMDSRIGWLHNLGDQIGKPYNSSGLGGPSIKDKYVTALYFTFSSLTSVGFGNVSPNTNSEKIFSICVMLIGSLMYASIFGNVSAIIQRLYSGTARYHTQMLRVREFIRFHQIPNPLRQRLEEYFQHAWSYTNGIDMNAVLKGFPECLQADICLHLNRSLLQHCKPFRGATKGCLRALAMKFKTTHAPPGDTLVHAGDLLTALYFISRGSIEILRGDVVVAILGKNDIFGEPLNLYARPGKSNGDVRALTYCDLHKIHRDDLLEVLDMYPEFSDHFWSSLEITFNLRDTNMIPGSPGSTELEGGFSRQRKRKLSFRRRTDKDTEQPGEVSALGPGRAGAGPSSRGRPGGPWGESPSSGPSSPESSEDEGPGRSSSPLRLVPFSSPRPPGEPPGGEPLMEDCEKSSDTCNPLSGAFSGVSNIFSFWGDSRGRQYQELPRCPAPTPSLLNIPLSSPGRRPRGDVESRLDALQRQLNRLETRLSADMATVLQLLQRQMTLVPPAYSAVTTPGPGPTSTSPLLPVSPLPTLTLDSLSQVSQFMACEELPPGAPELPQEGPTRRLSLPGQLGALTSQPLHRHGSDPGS
T2 sequence (P08684 whole entry): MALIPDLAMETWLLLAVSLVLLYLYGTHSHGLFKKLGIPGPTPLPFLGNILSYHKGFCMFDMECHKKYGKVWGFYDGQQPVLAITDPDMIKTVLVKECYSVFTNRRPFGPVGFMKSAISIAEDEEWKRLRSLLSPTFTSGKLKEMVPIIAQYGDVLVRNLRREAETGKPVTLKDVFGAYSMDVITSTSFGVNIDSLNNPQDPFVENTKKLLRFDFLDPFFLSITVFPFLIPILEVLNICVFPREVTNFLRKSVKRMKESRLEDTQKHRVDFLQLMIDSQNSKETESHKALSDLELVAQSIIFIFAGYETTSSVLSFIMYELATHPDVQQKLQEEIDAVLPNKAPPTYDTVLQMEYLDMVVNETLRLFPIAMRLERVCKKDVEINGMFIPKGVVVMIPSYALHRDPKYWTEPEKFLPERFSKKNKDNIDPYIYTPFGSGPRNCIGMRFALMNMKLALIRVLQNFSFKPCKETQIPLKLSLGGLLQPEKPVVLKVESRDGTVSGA

SMILES	pIC50 (Renin [1])	pIC50 (Renin [2])	activity at 10 µM (CYP3A4 [3]) [%]	inhibition at 0.5 h, 10 µM (CYP3A4 [4]) [%]	pIC50 [5]	other results
CC(=O)NCCc1ccccc1-c1ccc([C@H]2CNCC[C@@]23OC(=O)c2cc(F)c(F)cc23)c(C)c1	9.85	8.80	80	88	4.89	
COC[C@H](C)COCc1ccc([C@@]2(O)CCNC[C@@H]2c2ccc(-c3ccccc3CCNC(C)=O)cc2C)cc1			88	72	5.05	
CC(=O)NCCc1ccccc1-c1ccc([C@H]2CNCC[C@@H]2c2ccn(C)c(=O)c2)c(Cl)c1.Cl						Cmax [6]: 350 nM; clearance [7]: 24 mL/min/kg; Cmax [8]: 450 nM; Vd [9]: 4.6 L/kg; half-life [10]: 6.2 h; half-life [11]: 4 h; clearance [12]: 115 mL/min/kg; Time (Rattus norvegicus [13]): 24 h; Activity (Rattus norvegicus [14]): 32 mmHg; bioavailability [15]: 30%; bioavailability [16]: 12%; Vd [17]: 25 L/kg
CC(=O)NCCc1ccccc1-c1ccc([C@H]2CNCC[C@]2(O)c2ccc(F)c(F)c2)c(C)c1	9.30	8.31	87	40	5.38	
CC(=O)NCCc1ccccc1-c1ccc([C@H]2CNCC[C@@]23OCc2cc(F)c(F)cc23)c(C)c1	9.77	8.89	88	68	5.29	
CC(=O)NCCc1ccccc1-c1ccc([C@H]2CNCC[C@@H]2c2cccnc2)c(Cl)c1	8.85	8.44	98	55		
CC(=O)NCCc1ccccc1-c1ccc([C@@H](CN)Cc2ccc(OCCOc3c(Cl)cc(C)cc3Cl)cc2)c(C)c1.Cl			53	74		Cmax [8]: 440 nM
COCC(F)(F)COCc1ccc([C@@]2(O)CCNC[C@@H]2c2ccc(-c3ccccc3CCNC(C)=O)cc2C)cc1			76	37	5.01	

Continued, in another order:

pIC50 (Renin [1])	pIC50 (Renin [2])	activity at 10 µM (CYP3A4 [3]) [%]	inhibition at 0.5 h, 10 µM (CYP3A4 [4]) [%]	SMILES	pIC50 [5]	other results
8.32	8.10	92	21	CCC(=O)NCCc1ccccc1-c1ccc([C@H]2CNCC[C@@H]2c2ccn(C)c(=O)c2)c(Cl)c1	5.55	
8.45	8.21	92	46	COC(=O)NCCc1ccccc1-c1ccc([C@H]2CNCC[C@@H]2c2ccn(C)c(=O)c2)c(Cl)c1		
7.96	7.55	91	58	CCOC(=O)NCCc1ccccc1-c1ccc([C@H]2CNCC[C@@H]2c2ccn(C)c(=O)c2)c(Cl)c1	5.49	
9.30	8.12	98	49	CC(=O)NCCc1ccccc1-c1ccc([C@H]2CNCC[C@@H]2c2ccc(F)c(F)c2)c(Cl)c1		
7.13	7.01			COCC(=O)NCCc1ccccc1-c1ccc([C@H]2CNCC[C@@H]2c2ccn(C)c(=O)c2)c(Cl)c1		
		97	0	CC(=O)NCCc1ccccc1-c1ccc([C@H]2CNCC[C@@H]2c2ccn(C)c(=O)c2)c(Cl)c1	5.24	
